Experimental data as given in the M2OR odorant receptor database.

Target: T1, OR5P3 (Homo sapiens) (UniProt Q8WZ94)
T1 sequence (whole entry): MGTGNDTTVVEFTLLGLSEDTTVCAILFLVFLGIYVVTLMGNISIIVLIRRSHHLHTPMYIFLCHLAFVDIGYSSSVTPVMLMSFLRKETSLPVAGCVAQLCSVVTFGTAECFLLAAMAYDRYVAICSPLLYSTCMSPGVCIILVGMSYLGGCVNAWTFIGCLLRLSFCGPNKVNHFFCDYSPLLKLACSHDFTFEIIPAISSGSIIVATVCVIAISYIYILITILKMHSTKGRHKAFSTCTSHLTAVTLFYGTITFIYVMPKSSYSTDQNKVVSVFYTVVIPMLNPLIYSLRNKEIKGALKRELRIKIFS
Conditions: stereoisomer not certain
In short: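 Each entry records the cell line, G-protein, co-transfected protein and tags used. Methods varied with the source, often transient luciferase assays in mammalian cell lines. A receptor–molecule pair is called responsive (active) if the original authors judged its signal statistically different from baseline and non-responsive (inactive) otherwise.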

Odorant receptor agonist call, active:
CCCCCCCO

Odorant receptor agonist call, inactive:
CCCCCCCCCO, CCCCCC=O, CCC(=O)C(=O)CC, CC(=O)Oc1ccccc1, CCC(C(=O)O)c1ccccc1 (stereo not given), CCCCC(C)=O, CCCCCO, CCCC(=O)C(C)=O, CCCCCCCCCCO, COc1cc(C(=O)O)ccc1O, C=CCOC(=O)CCCCCC, CCCCCCCCC(=O)O, CCCCCCCCS, CCCCC(=O)O, CC(=O)OCC=C(C)C, CCCC(C)=O, CCC(=O)O, CCCCCCC(=O)[O-].[H+], CC(C)=CCCC(C)CCO (stereo not given), CCCCCCC(C)=O, CCCCCCCC(C)=O, CC(C)=CCCC(C)=CCO, CC(=O)OCc1ccccc1, CCCCOC(=O)C(C)OC(=O)CCC (stereo not given), CCCCCCCC(=O)[O-].[H+], CCCCCCCCCS, O=C(c1ccccc1)c1ccccc1, CCCCCCOC(C)=O, CCCCC(=O)CC
